ChEMBL document CHEMBL2177011, “Discovery, synthesis, and biological evaluation of orally active pyrrolidone derivatives as novel inhibitors of p53-MDM2 protein-protein interaction” (J Med Chem, 2012)

Tests used:
A549 [1] = test: Antiproliferative activity against human A549 cells expressing wild type p53 after 72 hrs by MTT assay; type: functional, cell-based; settings: Homo sapiens, A549, 72 h; read-out: IC50
How it was run: (§1)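 Cells seeded at 5−6 × 10⁴ per well and cultured 24 h, then exposed in triplicate wells to a range of compound concentrations for 72 h, with 0.1% DMSO as control. MTT (5 mg/mL solution) was added for 4 h at 37 °C, formazan dissolved in DMSO, absorbance read at 570 nm. Drug-free wells served as blanks; IC50 calculated.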

Mus musculus [2] = test: Toxicity in human A549 cells expressing wild type p53 xenografted nude BALB/C mouse assessed as reduction of body weight at 300 mg/kg, po qd for 14 days; type: organism-based; set-up: dose 300 mg/kg, route oral; settings: in vivo, 336 h
How it was run: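 Subcutaneous A549 xenografts (right axilla) in male BALB/C nude mice (18−20 g). From day 13 (tumors 100−300 mm³), the compound was given by gavage once daily for 14 days (6 animals per group; vehicle control group). Body weight was recorded every 4 days during treatment.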

[3] = target: Tumour suppressor protein p53/Mdm4 (Homo sapiens, UniProt P04637+O15151); test: Inhibition of p53-MDMX interaction after 1 hr by fluorescence polarization assay; type: protein assay
A549 [4] = test: Induction of apoptosis in human A549 cells expressing wild type p53 at 5 uM after 48 hrs using annexin V-FITC staining by flow cytometry assay; type: functional
How it was run: (§2)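 A549 cells (5 × 10⁵ cells/mL) were seeded in six-well plates and treated at 5−20 μM for 48 h. Cells were harvested by trypsinization, washed twice in cold PBS and resuspended in binding buffer. They were stained with annexin V-FITC for 15 min at room temperature, then with PI for 15 min in the dark, and analyzed by flow cytometry; n = 3.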

A549 [5] = test: Antitumor activity against human A549 cells expressing wild type p53 xenografted in nude BALB/C mouse assessed as inhibition of tumor growth at 300 mg/kg, po qd for 14 days; type: functional; settings: A549, 336 h, read-out: TGI
How it was run: (§3)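 Male BALB/C nude mice (18−20 g) had A549 cells implanted subcutaneously in the right axilla. Dosing started on day 13, when tumors reached 100−300 mm³. Mice were randomized (6 per treatment group, 10 controls) and dosed by gavage once daily for 14 days. Caliper tumor volume (TV = 1/2 × a × b²) was taken every 4 days; relative tumor volume was used. Mice were sacrificed on day 29 or 33.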

SAOS-2 = test: Antiproliferative activity against p53 deficient human Saos2 cells after 72 hrs by MTT assay; type: functional, cell-based; settings: SAOS-2, 72 h; how it was run: as §1
A549 [6] = test: Induction of apoptosis in human A549 cells expressing wild type p53 after 48 hrs using annexin V-FITC staining by flow cytometry assay; type: functional, cell-based; how it was run: as §2
A549 [7] = test: Induction of apoptosis in human A549 cells expressing wild type p53 at 20 uM after 48 hrs using annexin V-FITC staining by flow cytometry assay; type: functional; how it was run: as §2
U2OS = test: Antiproliferative activity against human U2OS cells expressing wild type p53 after 72 hrs by MTT assay; type: functional, cell-based; settings: Homo sapiens, U2OS, 72 h; read-out: IC50; how it was run: as §1
NCI-H1299 = test: Antiproliferative activity against p53 deficient human NCI-H1299 cells after 72 hrs by MTT assay; type: functional, cell-based; settings: NCI-H1299, 72 h; how it was run: as §1
A549 [8] = test: Induction of apoptosis in human A549 cells expressing wild type p53 at 10 uM after 48 hrs using annexin V-FITC staining by flow cytometry assay; type: functional; how it was run: as §2
Mus musculus [9] = test: Toxicity in nude BALB/C mouse assessed as mortality at 200 mg/kg, po qd for 14 days; type: organism-based; set-up: dose 200 mg/kg, route oral; settings: in vivo, 336 h
How it was run: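 Male BALB/C nude mice (18−20 g) carried subcutaneous A549 implants in the right axilla. Dosing began once tumors reached 100−300 mm³, 13 days after implantation. Animals were randomized into groups of 6 per treatment and 10 controls, then given 200 mg/kg by gavage once daily for 14 consecutive days. Body weight was recorded every 4 days. Mice were sacrificed on day 29 or 33.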

A549 [10] = test: Antitumor activity against human A549 cells expressing wild type p53 xenografted in nude BALB/C mouse assessed as inhibition of tumor growth at 200 mg/kg, po qd for 14 days; type: functional; settings: A549, 336 h, read-out: TGI; how it was run: as §3

Tumour suppressor protein p53/Mdm4, sequence (P04637 whole entry): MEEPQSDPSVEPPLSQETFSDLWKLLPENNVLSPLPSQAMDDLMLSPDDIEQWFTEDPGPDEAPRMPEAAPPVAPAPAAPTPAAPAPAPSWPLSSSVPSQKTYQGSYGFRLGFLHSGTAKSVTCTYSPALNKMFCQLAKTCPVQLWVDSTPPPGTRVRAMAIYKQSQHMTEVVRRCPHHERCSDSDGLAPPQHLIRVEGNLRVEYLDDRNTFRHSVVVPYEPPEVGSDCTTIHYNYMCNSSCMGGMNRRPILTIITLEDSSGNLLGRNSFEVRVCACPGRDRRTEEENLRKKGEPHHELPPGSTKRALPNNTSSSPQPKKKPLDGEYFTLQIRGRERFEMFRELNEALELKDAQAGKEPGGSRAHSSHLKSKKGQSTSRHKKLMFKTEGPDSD
Tumour suppressor protein p53/Mdm4, sequence (O15151 whole entry): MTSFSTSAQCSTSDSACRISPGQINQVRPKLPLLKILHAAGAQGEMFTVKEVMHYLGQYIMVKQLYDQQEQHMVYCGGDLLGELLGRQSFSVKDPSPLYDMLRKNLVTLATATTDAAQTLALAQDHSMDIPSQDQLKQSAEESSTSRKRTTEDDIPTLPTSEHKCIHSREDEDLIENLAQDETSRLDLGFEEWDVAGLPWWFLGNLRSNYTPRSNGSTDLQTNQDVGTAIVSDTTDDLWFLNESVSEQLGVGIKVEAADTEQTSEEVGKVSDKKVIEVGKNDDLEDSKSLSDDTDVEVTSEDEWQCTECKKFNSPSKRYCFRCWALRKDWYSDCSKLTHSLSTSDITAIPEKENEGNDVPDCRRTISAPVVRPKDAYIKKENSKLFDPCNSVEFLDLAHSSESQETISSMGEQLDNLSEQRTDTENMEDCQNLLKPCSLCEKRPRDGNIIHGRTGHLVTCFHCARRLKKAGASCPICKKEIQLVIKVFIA

Structure (SMILES)	IC50 (A549 [1]) [µM]	Activity (Mus musculus [2])	Ki [3]	Activity (A549 [4]) [%]	inhibition in vivo at 300 mg/kg (A549 [5]) [%]	IC50 (SAOS-2) [µM]	Activity (A549 [6])	Activity (A549 [7]) [%]	IC50 (U2OS) [µM]	IC50 (NCI-H1299) [µM]	Activity (A549 [8]) [%]	Activity (Mus musculus [9])	inhibition in vivo at 200 mg/kg (A549 [10]) [%]
C[C@@H](NC1=C(C(=O)c2ccccc2)[C@@H](c2ccc(Br)cc2)N(CCCn2ccnc2)C1=O)c1ccccc1	1.97	Non-toxic	Not Active	0.63	52.5	27.4	Dose-dependent effect	17.85	28.1	14.4	4.02	Non-toxic	40
COc1ccc(C2=N[C@@H](c3ccc(Cl)cc3)[C@@H](c3ccc(Cl)cc3)N2C(=O)N2CCNC(=O)C2)c(OC(C)C)c1 [NUTLIN-3]	–	–	–	0.9	–	31.6	Dose-dependent effect	15.49	14.3	–	6.46	–	–
